One block for each molecule: values may come before it. Where a SMILES comes first, the peptide text is derived from it. Bridges are numbered along the chain shown (N, C = ends). [ ]: non-standard residue; d: D form. Phe(4-CF3) = N[C@@H](Cc1ccc(C(F)(F)F)cc1)C(=O)O; 2Nal = N[C@@H](Cc1ccc2ccccc2c1)C(=O)O; 3Pal = N[C@@H](Cc1cccnc1)C(=O)O; NMeK = CN[C@@H](CCCCN)C(=O)O
Tests used:
[1] = target: Somatostatin receptor; test: Antagonism of in vitro SRIF inhibition of GH release from rat pituitary cells in culture; type: functional, cell-based; conditions: pituitary gland cell
In short: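 Dispersed anterior pituitary cells from adult male rats, cultured 4–5 days at 37 °C. Six doses per plate, triplicate wells. GH measured by double antibody RIA. Antagonist IC50 versus SRIF is the mean ± SEM of n dose-response curves.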

[2] = target: Somatostatin receptor type 1 (Homo sapiens, UniProt P30872); test: Ability to displace [125 I]labelled Tyr11-somatostatin from human hsst-1 receptor expressed on CHO cells; type: cell-based
In short: (§1)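 Membranes from stably transfected CHO-K1 clones, prepared in ice-cold 50 mM Tris-HCl and resuspended in 10 mM Tris-HCl. Stopped by filtration through PEI-soaked GF/C filters. Nonspecific binding taken with 1.0 μM SRIF. Ki ± SEM from concentration-dependent displacement.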

[3] = target: Somatostatin receptor type 4 (Homo sapiens, UniProt P31391); test: Ability to displace [125 I]labelled Tyr11-somatostatin from human hsst-4 receptor expressed on CHO cells; type: cell-based; in short: as §1
[4] = target: Somatostatin receptor type 2 (Homo sapiens, UniProt P30874); test: Ability to displace [125 I]labelled Tyr11-somatostatin from human hsst-2 receptor expressed on CHO cells; type: cell-based
[5] = target: Somatostatin receptor type 3 (Homo sapiens, UniProt P32745); test: Ability to displace [125 I]labelled Tyr11-somatostatin from human hsst-3 receptor expressed on CHO cells; type: cell-based; in short: as §1
[6] = target: Somatostatin receptor type 5 (Homo sapiens, UniProt P35346); test: Ability to displace [125 I]labelled Tyr11-somatostatin from human hsst-5 receptor expressed on CHO cells; type: cell-based; in short: as §1
Somatostatin receptor type 5, sequence (P35346 whole entry): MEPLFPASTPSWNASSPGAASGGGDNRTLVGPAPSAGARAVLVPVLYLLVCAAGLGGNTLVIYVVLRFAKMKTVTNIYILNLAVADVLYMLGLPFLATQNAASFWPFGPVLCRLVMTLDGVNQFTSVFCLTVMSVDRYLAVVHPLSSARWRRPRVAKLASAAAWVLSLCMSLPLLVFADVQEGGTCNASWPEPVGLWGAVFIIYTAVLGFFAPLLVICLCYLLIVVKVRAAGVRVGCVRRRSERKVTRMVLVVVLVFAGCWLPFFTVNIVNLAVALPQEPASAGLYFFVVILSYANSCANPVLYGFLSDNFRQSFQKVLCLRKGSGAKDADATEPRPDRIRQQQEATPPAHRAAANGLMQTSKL

Somatostatin receptor type 3, sequence (P32745 whole entry): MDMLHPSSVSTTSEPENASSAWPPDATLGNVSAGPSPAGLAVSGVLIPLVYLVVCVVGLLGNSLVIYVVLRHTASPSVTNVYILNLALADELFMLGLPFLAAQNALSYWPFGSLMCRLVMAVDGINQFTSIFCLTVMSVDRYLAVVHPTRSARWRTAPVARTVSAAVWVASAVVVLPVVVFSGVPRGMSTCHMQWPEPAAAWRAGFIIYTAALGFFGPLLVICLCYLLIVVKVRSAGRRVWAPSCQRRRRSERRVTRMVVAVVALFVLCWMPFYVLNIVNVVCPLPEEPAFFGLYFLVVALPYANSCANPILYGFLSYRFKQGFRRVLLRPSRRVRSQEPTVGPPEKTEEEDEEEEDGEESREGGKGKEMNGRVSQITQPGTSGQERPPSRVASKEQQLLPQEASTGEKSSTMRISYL
Somatostatin receptor type 4, sequence (P31391 whole entry): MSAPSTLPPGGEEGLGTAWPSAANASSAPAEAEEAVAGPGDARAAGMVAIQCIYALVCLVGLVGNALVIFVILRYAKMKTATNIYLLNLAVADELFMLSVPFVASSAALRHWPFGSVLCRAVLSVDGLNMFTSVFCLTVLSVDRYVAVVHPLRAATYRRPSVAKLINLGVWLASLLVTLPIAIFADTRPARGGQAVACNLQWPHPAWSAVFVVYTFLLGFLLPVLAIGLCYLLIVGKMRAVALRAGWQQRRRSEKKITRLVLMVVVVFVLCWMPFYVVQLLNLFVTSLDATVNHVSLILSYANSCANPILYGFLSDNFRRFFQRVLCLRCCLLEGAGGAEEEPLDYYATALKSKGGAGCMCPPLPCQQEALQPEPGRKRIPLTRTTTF
Somatostatin receptor type 2, sequence (P30874 whole entry): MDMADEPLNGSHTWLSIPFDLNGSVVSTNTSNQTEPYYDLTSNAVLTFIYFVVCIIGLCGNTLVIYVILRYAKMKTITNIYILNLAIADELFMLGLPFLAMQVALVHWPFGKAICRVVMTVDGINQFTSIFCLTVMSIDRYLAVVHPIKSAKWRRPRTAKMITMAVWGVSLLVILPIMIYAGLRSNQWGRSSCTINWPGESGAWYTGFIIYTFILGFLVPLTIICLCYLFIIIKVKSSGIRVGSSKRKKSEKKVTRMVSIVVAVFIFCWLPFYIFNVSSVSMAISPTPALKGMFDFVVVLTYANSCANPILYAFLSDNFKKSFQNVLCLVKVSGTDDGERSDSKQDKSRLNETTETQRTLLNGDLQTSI
Somatostatin receptor type 1, sequence (P30872 whole entry): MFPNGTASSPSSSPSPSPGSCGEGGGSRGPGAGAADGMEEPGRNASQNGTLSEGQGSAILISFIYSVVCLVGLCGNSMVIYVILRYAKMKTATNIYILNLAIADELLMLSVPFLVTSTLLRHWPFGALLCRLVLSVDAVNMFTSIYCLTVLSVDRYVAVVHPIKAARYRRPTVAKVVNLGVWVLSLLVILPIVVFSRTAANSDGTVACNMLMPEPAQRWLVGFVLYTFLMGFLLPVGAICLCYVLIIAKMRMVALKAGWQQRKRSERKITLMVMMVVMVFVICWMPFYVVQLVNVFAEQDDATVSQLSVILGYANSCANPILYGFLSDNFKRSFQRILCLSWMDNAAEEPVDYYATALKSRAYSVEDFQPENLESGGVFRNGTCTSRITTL

- IC50 [1]: 7.8 nM
Structure (SMILES): CN[C@@H](Cc1ccc(Cl)cc1)C(=O)N[C@H]1CSSC[C@H](C(=O)N[C@@H](Cc2ccc3ccccc3c2)C(N)=O)NC(=O)[C@@H]([C@H](C)O)NC(=O)[C@H](CCCCN)NC(=O)[C@@H](Cc2c[nH]c3ccccc23)NC(=O)[C@H](Cc2cccnc2)NC1=O

- IC50 [1]: 2.5 nM
Structure (SMILES): C[C@H](O)[C@H]1NC(=O)[C@H](CCCCN)N(C)C(=O)[C@@H](Cc2c[nH]c3ccccc23)N(C)C(=O)[C@H](Cc2cccnc2)NC(=O)[C@@H](NC(=O)[C@@H](N)Cc2ccc(Cl)cc2)CSSC[C@H](C(=O)N[C@@H](Cc2ccc3ccccc3c2)C(N)=O)NC1=O

- Ki ([2]; cho): > 1000 nM
- Ki ([3]; cho): > 1000 nM
- Ki ([4]; cho): 317 nM
- Ki ([5]; cho): 23.6 nM
- Ki [6]: > 1000 nM
Structure (SMILES): C[C@@H](O)[C@@H]1NC(=O)[C@H](CCN)NC(=O)[C@@H](Cc2c[nH]c3ccccc23)NC(=O)[C@H](Cc2cccnc2)NC(=O)[C@H](NC(=O)[C@@H](N)Cc2ccc(Cl)cc2)CSSC[C@@H](C(=O)N[C@@H](Cc2ccc3ccccc3c2)C(N)=O)NC1=O

- Ki [2]: > 1000 nM
- Ki [3]: 1250 nM
- Ki [4]: 11.3 nM
- Ki [5]: 40.2 nM
Structure (SMILES): C[C@@H](O)[C@@H]1NC(=O)[C@H](CCCCN)N(C)C(=O)[C@@H](Cc2c[nH]c3ccccc23)NC(=O)[C@H](Cc2cccnc2)NC(=O)[C@H](NC(=O)[C@@H](N)Cc2ccc(C(F)(F)F)cc2)CSSC[C@@H](C(=O)N[C@@H](Cc2ccc3ccccc3c2)C(N)=O)NC1=O (H-[Phe(4-CF3)][dC][3Pal][dW][NMeK]TC[2Nal]-NH2; disulfide 2-7)
